Sampled rows, rich in hits. Any-hit rate of the full collection: about 3.7%.
b-catenin transl: alters nuclear translocation of beta-catenin in HeLa cells; immunofluorescence imaging; nuclear translocation activity, % at 5 µM; hit rate 0.3% among 190,000; AID 1665;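 active = nuclear translocation activity above 50% at 5 µM, with a well cell count of 50 or more; inconclusive = wells under 50 cells across six images, flagged as toxic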;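 also: per-cell ratio of nuclear to cytoplasmic median beta-catenin stain intensity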
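Test system: human HeLa cells, native beta-catenin. Compound dosing: 5 µM primary single dose, 0.1% DMSO, 0.02–20 µM confirmation series. Incubation: compound exposure 24 h at 37°C. Detection: beta-catenin immunostaining with DAPI counterstain, 20x imaging, 6 fields/well. Read-out basis: Nuclear/cytoplasmic beta-catenin signal ratio, % activation.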
KCC2 mod: KCC2 (human) Cl- transport modulation; Q9H2X9; KCC2 cells, thallium flux FluoZin-2 fluorescence; B-score of Tl+ flux slope (higher = more flux/activation; lower = inhibition) at 10 µM; hit rate 2.2% among 190,000; AID 1456;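 active = thallium flux slope and its plate-corrected score both differing from the plate sample mean at a set confidence after two filtering rounds, in either direction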;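 also: slope of fluorescence scaled to starting intensity during 10 to 20 s after thallium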
Target sequence (Q9H2X9 whole entry, looked up): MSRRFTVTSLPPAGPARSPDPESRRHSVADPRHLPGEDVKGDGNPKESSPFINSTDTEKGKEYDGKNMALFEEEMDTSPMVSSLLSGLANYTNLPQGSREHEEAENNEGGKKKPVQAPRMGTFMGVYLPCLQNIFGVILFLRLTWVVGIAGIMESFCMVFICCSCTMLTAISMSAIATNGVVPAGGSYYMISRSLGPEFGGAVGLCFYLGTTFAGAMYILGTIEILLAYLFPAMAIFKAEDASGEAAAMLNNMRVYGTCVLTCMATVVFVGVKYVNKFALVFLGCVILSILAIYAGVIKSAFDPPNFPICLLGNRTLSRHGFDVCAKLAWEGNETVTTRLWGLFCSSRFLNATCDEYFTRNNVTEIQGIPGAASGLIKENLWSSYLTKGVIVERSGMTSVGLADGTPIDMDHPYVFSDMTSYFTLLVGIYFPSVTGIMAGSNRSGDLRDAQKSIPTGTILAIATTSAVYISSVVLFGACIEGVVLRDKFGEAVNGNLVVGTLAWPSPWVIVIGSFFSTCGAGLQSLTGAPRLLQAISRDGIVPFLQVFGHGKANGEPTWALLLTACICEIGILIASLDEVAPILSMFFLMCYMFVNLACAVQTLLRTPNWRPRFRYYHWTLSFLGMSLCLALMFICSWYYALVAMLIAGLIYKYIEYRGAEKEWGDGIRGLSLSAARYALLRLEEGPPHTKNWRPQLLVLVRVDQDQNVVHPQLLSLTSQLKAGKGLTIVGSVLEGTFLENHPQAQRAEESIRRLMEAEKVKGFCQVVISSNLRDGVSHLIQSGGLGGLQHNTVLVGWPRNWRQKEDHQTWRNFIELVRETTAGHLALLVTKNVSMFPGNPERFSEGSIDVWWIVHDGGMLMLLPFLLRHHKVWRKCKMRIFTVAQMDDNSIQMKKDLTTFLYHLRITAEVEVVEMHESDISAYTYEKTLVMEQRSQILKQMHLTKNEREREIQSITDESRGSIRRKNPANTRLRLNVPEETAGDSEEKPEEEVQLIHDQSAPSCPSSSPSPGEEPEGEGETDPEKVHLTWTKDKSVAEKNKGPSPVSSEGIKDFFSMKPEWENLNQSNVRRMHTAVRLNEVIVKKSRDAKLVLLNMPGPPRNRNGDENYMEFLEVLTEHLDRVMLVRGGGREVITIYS
Redox H2O2 prof: compounds producing H2O2 with reducing agent – biochemical, NIH compound library profiling, artefact control for MLSCN library redox annotation, primary screen. DTT-dependent redox cycling H2O2, phenol red/HRP absorbance; 100% = 100 µM peroxide control, 0% = buffer. activation, % at 10 µM. hit rate 0.03% among 200,000. AID 878;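 active = activation of at least 50% relative to the plate's high and low controls in the primary single-dose screen; inactive = activation below 50%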;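 also: compound incubated with DTT at 0.8 mM final as the reducing agent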
MT stabilizer: stabilizes microtubules in HeLa cells; hit rate 0.83% among 200,000; HeLa tubulin immunostaining HCS, 24 h; share of cells brighter than vehicle mean+2SD; AID 2205; % tubulin-high responders, % at 10 µM;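 active = plate Z-score above 3 for both tubulin-high and condensed-nucleus cell shares, with cell loss under 80%, at 10 µM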;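 also: anti alpha tubulin signal scored within the nucleus-defined area of each cell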
ROMK primary: human ROMK K+ channel modulation, primary screen; B-score at 10 µM; hit rate 2% among 130,000; P48048; AID 1918; Tet-inducible ROMK, thallium flux fluorescence; actives lie on both sides;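 active = signal ratio slope over the read window, or its plate-corrected B-score, at least 3 SD from the plate mean, either direction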;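 also: B-score of the F/F0 ratio slope over 7 to 12 s after thallium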
KCC2 secondary: confirmation of human KCC2 transport modulators; shares compounds with KCC2 mod; HEK293-KCC2, thallium flux, FluoZin2 fluorescence; stronger effect = higher value; normalised thallium flux (F/F0 slope) at 10 µM; hit rate 15% among 3,700; AID 1713;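 active = thallium flux slope above the same plate's solvent-only control mean plus 3 SD; inconclusive = the two replicate wells disagree; inactive = no significant difference from solvent-only control wells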
KCC2 bumet counter: thallium flux despite bumetanide block in KCC2 cells, secondary assay 3. shares compounds with KCC2 mod. HEK293-KCC2 + bumetanide/ouabain, thallium flux FluoZin2; stronger effect = higher value. normalized thallium flux at 10 µM. hit rate 49% among 3,700. AID 1714;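 active = thallium entry rate above the same plate's blocked-transporter control wells by more than 3 SD; inconclusive = the two repeat wells disagree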;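 also: raw slope of fluorescence over initial fluorescence between 10 and 20 s after thallium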
KCC2 secondary2: confirmation of human KCC2 transport modulators; hit rate 23% among 3,700; normalized thallium flux at 10 µM; AID 1715; shares compounds with KCC2 mod; HEK293-KCC2, thallium flux FluoZin2 fluorescence; actives lie on both sides; F/F0 rise rate, 10–20 s post-thallium;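 active = thallium flux slope more than 3 SD above or below the plate's solvent-only control mean, mostly below; inconclusive = the two repeat wells disagreed; inactive = no significant shift from solvent-only controls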
HEK293 Tl flux: parental HEK flux effect, counter-screen | HEK293 parental cells, thallium flux FluoZin2, ouabain; baseline-ratio fluorescence slope, 10–20 s after thallium | thallium flux rate (normalised fluorescence) at 10 µM | hit rate 46% among 3,700 | shares compounds with KCC2 mod | AID 1716;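 active = thallium flux rate significantly above the same plate's solvent-only control wells, beyond their mean plus 3 SD; inconclusive = the two replicate wells gave conflicting results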
KCC2 retest ouab: KCC2 (human) modulation, ouabain retest. shares compounds with KCC2 mod. HEK293-KCC2, thallium flux FluoZin2 fluorescence; bidirectional: low = inhibitor, high = activator. raw Tl+ flux slope (below DMSO = inhibition, above = activation) at 10 µM. hit rate 48% among 3,700;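 active = thallium flux slope beyond 3 SD from same-plate DMSO control mean in most replicates, usually higher, sometimes lower; inconclusive = repeat tests gave conflicting results; inactive = no significant difference from controls in most replicates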;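 also: slope of initial-normalized fluorescence between seconds 10 and 20 after thallium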
HEK counter2: counter-screen for KCC2 modulators: effect in parental HEK293 cells | thallium flux slope at 10 µM | thallium flux FluoZin-2 fluorescence slope | shares compounds with KCC2 mod | AID 1718 | hit rate 33% among 3,700;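 active = thallium flux slope above the same plate's solvent-control mean plus 3 SD in both duplicate wells; inconclusive = duplicate wells that disagreed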;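 also: run without ouabain in cells lacking the KCC2 cotransporter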
Numbers stand for hits; – = inactive; ? = inconclusive; · = no result given.

SMILES	b-catenin transl	KCC2 mod	Redox H2O2 prof	MT stabilizer	ROMK primary	KCC2 secondary	KCC2 bumet counter	KCC2 secondary2	HEK293 Tl flux	KCC2 retest ouab	HEK counter2
COc1cccc(C(=O)NNC(=O)c2sccc2-n2cccc2)c1	–	5.9	–	–	–	–	0.012	–	0.012	–	0.014
O=C(CNC(=S)NC(=O)c1ccc(Br)o1)c1ccccc1	–	5.7	–	–	–	0.014	0.047	–	0.041	0.037	0.016
O=C1CN(c2nc(-c3cccs3)nc3sc4c(c23)CCCC4)CCN1	–	16.3	–	–	–	–	0.00976	–	0.0103	?	–
COc1ccccc1/C=C/CN1CCCC(CCC(=O)NCc2ccc(F)c(F)c2)C1 (configuration not stated)	–	–	–	–	–	·	·	·	·	·	·
CCCC(c1nnnn1C1CCCCC1)N1CCN(C2CCCC2)CC1 (configuration not stated)	–	–	–	–	·	·	·	·	·	·	·
O=C(Nc1ccc(Cc2ccncc2)cc1)c1cccc([N+](=O)[O-])c1	–	-4.2	–	–	·	–	?	0.024	–	?	–
Cc1ccccc1C(=O)NC(=S)Nc1sc2c(c1C#N)CCCC2	–	·	–	–	·	·	·	·	·	·	·
CCOC(=O)c1sc(Nc2nc3c(OC)cccc3s2)nc1C	·	26	–	–	–	–	0.0117	0.0408	0.0254	0.038	0.0175
O=C1c2[nH]nc(-c3ccccc3O)c2C(c2ccc(F)cc2)N1CC1CCCO1 (configuration not stated)	–	·	–	–	–	·	·	·	·	·	·
Cc1nc2ccc(C(=O)OCc3ccccc3Br)cc2nc1C	–	·	–	–	–	·	·	·	·	·	·
Cc1nn(-c2ccccc2)c2nc(C(Cl)(Cl)Cl)[nH]c(=O)c12	–	91	·	·	·	–	0.071	?	0.064	0.065	0.05
COc1cc(/C=C2/C(=O)c3cccc([N+](=O)[O-])c3C2=O)c(Br)cc1O	–	-4.7	–	–	·	–	–	–	–	–	–
Cc1c(Cl)cnc(NC(=O)CSc2nncs2)c1Cl	–	–	–	–	–	·	·	·	·	·	·
COc1ccc(CNn2c(-c3cccc(C)c3)nc3ccccc3c2=O)cc1OC	–	·	–	–	–	–	–	–	–	–	–
Cc1ccccc1Cn1c(O)c(N=NC(=S)Nc2ccccc2F)c2ccccc21	–	9.6	–	–	–	?	0.025	–	?	?	?
O=C(NCCc1cn2ccccc2n1)c1cc(COc2c(F)cccc2F)on1	–	-4	–	–	·	?	?	?	–	0.016	–
N#Cc1c(C(F)(F)F)cc(=O)[nH]c1SCC(=O)O	–	–	–	–	–	·	·	·	·	·	·
CC1=NN(c2nc3ccccc3[nH]2)C(=O)C1Cc1ccccc1 (configuration not stated)	–	8.6	·	·	·	–	0.016	–	0.016	0.027	0.019
CCCC(=O)Nc1c(-c2ccccc2)c(=O)c(C)nn1-c1ccc(C)cc1	–	–	·	·	·	·	·	·	·	·	·
O=C(Nc1ccc(S(=O)(=O)Nc2ncccn2)cc1)c1ccccc1NS(=O)(=O)c1ccc(F)cc1	–	–	–	–	–	·	·	·	·	·	·
CC1CCCCC1NC(=S)NC(=O)c1sc2ccccc2c1Cl (configuration not stated)	–	–	–	–	–	·	·	·	·	·	·
CCc1ccc(Nc2nnc(SCC(=O)Nc3cccnc3Cl)s2)cc1	–	–	–	–	·	·	·	·	·	·	·
O=C(/C=N/NC(=O)c1ccccc1Br)c1ccccc1	–	8	–	–	–	–	0.019	–	0.02	?	0.018
COc1ccc2[nH]c(=O)c(CN(C(C)=O)C3CCCCC3)cc2c1	–	·	–	–	–	·	·	·	·	·	·
Cc1cc(-c2nnc(CCC(=O)NC(Cc3ccccc3)c3ccccc3)o2)no1 (configuration not stated)	–	–	–	–	–	·	·	·	·	·	·
